Source: PubChem BioAssay (several laboratories)
Only some compounds are listed: those with a hit (about 1.3% of all), similar ones and a draw of the others.
UCH37 inh = inhibitors of human UCH37 deubiquitinase, primary screen, biochemical, Ub-AMC cleavage, fluorescence. Ubiquitin carboxyl-terminal hydrolase isozyme L5 (Homo sapiens), Q9Y5K5. purified proteasome/UCH37. inhibition, % (test concentration not listed). 330,000 compounds, 0.33% hits. AID 588478, 2011;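 active means mean inhibition over replicate wells above about 20%, limit read from the data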;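 further: 0% = compound-free wells with enzyme and 100% = wells lacking proteasome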
Target sequence (Q9Y5K5 whole entry, looked up): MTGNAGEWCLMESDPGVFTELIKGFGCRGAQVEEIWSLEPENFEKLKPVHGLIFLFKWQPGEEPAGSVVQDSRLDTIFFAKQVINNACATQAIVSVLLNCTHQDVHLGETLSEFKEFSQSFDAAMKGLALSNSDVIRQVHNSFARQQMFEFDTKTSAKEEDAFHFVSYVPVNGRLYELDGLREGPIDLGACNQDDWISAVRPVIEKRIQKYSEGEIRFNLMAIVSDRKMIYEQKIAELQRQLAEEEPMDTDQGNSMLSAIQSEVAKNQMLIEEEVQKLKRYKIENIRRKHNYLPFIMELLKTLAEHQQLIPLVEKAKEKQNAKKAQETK
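Test system – human UCH37 enzyme supplied as purified proteasome complex · Incubation – 30 min preincubation with enzyme, 25 min cleavage at room temperature · Detection – AMC fluorescence from Ub-AMC cleavage, excitation 355 nm, emission 460 nm · Benchmarks – no-proteasome wells (full inhibition) and compound-free wells (no inhibition)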
LEDGF integ inh = blockers of LEDGF/p75-dependent integrase strand transfer – biochemical, TR-FRET, high throughput, primary screen. AID 743269, 2014. inhibition, % at 3.7 µM. 370,000 compounds, 0.64% hits. TR-FRET IN-LEDGF/p75 DNA integration, Eu/Cy5. HIV-1 integrase (with human LEDGF/p75);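 active means inhibition above the screen-wide mean plus 3 SD, cut at about 13% in these data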;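 further: signal is the Cy5 over europium emission ratio at 671 and 618 nm; 0% = plate median of compound wells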
TDP2 inh = human TDP2 enzyme inhibitors, primary screen, biochemical, epi absorbance, recombinant enzyme; Tyrosyl-DNA phosphodiesterase 2 (Homo sapiens), O95551; T5PNP hydrolysis, p-nitrophenol absorbance 415 nm; inhibition, % at 12.8 µM; 370,000 compounds, 0.34% hits;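 active means inhibition above the mean of all tested compounds plus 3 SD, set per campaign, cut at about 25% in these data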;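 further: 0% = DMSO with enzyme and 100% = buffer with substrate but no TDP2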
Target sequence (O95551 whole entry, looked up): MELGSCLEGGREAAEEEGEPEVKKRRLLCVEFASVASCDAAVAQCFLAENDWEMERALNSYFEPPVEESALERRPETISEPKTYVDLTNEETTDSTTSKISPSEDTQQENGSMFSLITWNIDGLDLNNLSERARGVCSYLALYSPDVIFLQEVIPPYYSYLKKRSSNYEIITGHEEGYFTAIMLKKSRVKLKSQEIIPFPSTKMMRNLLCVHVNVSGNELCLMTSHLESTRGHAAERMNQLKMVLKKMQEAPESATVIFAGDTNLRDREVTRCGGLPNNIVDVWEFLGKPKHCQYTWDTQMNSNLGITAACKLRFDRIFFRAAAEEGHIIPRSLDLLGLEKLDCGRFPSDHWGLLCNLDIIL
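test system = human TDP2 enzyme | input = TDP2 enzyme at 120 nM final | medium = 50 mM Tris-HCl pH 7.5 with Mg2+, KCl, DTT, BSA | also added = T5PNP substrate, 5 mM | times = 2 h at 37 °C | technique = epi absorbance | benchmarks = high control without enzyme, low control DMSO plus TDP2 | replication = each compound tested once, singlicate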
NSD2 inh = NSD2 histone methyltransferase inhibitors, primary screen, biochemical, AlphaScreen, single concentration, set 2 | Histone-lysine N-methyltransferase NSD2 (Homo sapiens), O96028 | 310,000 compounds, 0.54% hits | inhibition, % at 12.5 µM | NSD2 peptide methylation, 120 min; in the data active means inhibition above about 50%
CASP6 VEID inh = human caspase-6 inhibitors, primary screen, biochemical, VEID-R110 fluorescence, single point, set 2; P55212; purified caspase-6, Z-VEID-R110 cleavage fluorescence; inhibition, % at 12.5 µM; 350,000 compounds, 0.53% hits; AID 686996, 2013;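 active means mean inhibition across replicates at least about 35%, with every replicate also reaching that limit, limit read from the data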;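 further: 0% = median of neutral control wells and 100% = no fluorescence left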
TDP2 inh conf = human TDP2 enzyme inhibitors, retest, confirmation, biochemical, epi absorbance, recombinant enzyme; shares compounds with TDP2 inh; absorbance read-out; inhibition, % at 12.8 µM; 1,100 compounds, 22% hits; in the data active means inhibition above about 25%;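 further: 0% = vehicle with enzyme and 100% = no enzyme buffer only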
IN multimer act = HIV-1 IN multimer formation enhancers, counter-screen for LEDGF/p75 integration inhibitor project, biochemical, TR-FRET; shares compounds with LEDGF integ inh; TR-FRET HIV-1 integrase multimerization; activation, % at 7.7 µM; 2,000 compounds, 17% hits; AID 1053131, 2014; in the data active means activation above about 8.9%
TRFRET interf = TR-FRET optical interference artefacts, confirmation, artefact control for LEDGF/p75-dependent integration inhibitor project, biochemical, HIV-1 IN multimerization; TR-FRET optical interference counterscreen; AID 1053135, 2014; shares compounds with LEDGF integ inh; inhibition, % at 7.7 µM; 2,000 tested, under 10 active;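 active means inhibition above the mean over all tested compounds plus 3 SD, which no compound reached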;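 further: 0% = integrase with antibodies and DMSO and 100% = antibodies without integrase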
LEDGF integ conf = inhibitors of HIV-1 IN-LEDGF/p75 DNA integration, confirmation, biochemical, TR-FRET. shares compounds with LEDGF integ inh. TR-FRET LEDGF/p75-dependent HIV-1 integration. inhibition, % at 3.7 µM. 2,000 compounds, 36% hits. AID 1053136, 2014; in the data active means inhibition above about 14%
Alpha artifact = AlphaScreen signal interference with preloaded methylated product, dose response, artefact control for NSD2 inhibitor project, biochemical, cherry-picked samples. shares compounds with NSD2 inh. AlphaScreen artifact counterscreen, preloaded methylated H4 peptide. AC35, µM (top dose mostly 10 µM), inactives show at the top dose activity change, negative = signal loss. 1,500 compounds, 9.4% hits. AID 1053174, 2014; call rule not given here
Starred values were filed as active, the others as inactive; / = not tested or not shown.

SMILES | UCH37 inh | LEDGF integ inh | TDP2 inh | NSD2 inh | CASP6 VEID inh | TDP2 inh conf | IN multimer act | TRFRET interf | LEDGF integ conf | Alpha artifact
CCc1ccc(NC(=S)Nc2cccc3cnccc23)cc1 | -0.2 | 5.8 | 37.9* | 98.2* | 2.3 | 6.3 | / | / | / | 0.0%
CC(C)NC(=O)CCCn1cc([N+](=O)[O-])cn1 | 0.6 | 6.8 | -13.0 | -3.5 | 0.1 | / | / | / | / | /
S=C(Nc1ccc2nsnc2c1)N1CCCC1 | 10.1 | 31.6* | 67.3* | 141.0* | 46.9* | 44.9* | 1.7 | -6.0 | -2.3 | 5.6%
COc1ccc(CC(C)=NNC(=S)Nc2ccccc2)cc1 | 4.3 | / | / | / | / | / | / | / | / | /
CC(=NNc1nc(Cl)c(Cl)cc1Cl)c1ccc(S(=O)(=O)NCc2ccco2)cc1 | 0.2 | / | / | / | / | / | / | / | / | /
COc1cc(Br)c(C(=O)c2nccc3cc(OC)c(OC)cc23)cc1OC | / | 15.4* | 90.8* | 99.3* | 97.1* | 56.1* | 2.7 | -9.7 | 74.6* | -4.9%
CC(=NNc1ccccn1)c1cccs1 | 8.2 | / | / | / | / | / | / | / | / | /
Cc1ccc(NS(=O)(=O)N2CCCCC2)cc1 | 4.2 | 2.0 | 2.9 | 0.4 | 2.2 | / | / | / | / | /
Cc1nnc(N/N=C\c2ccc(-c3ccccc3[N+](=O)[O-])o2)n1N | / | 42.7* | 77.6* | 93.1* | 15.0 | 20.4 | 4.0 | -14.2 | -5.3 | -8.1%
Cc1nn(C)cc1C=NNC(=O)c1ccc2c(c1)c(C)c(C)n2Cc1ccccc1 | 0.3 | / | / | / | / | / | / | / | / | /
Cc1[nH][nH]c(=O)c1C(c1ccc(-c2ccc(C(=O)O)cc2)o1)c1c(C)[nH][nH]c1=O | 23.0* | 5.2 | 59.7* | 89.4* | 8.9 | 31.8* | / | / | / | 1.0%
O=C(CCN1CCCCCC1)c1ccccc1 | -2.9 | -0.2 | 6.2 | 4.5 | / | / | / | / | / | /
O=S(=O)(Nc1cc(Sc2cccc3cccnc23)c(O)c2ccccc12)c1ccccc1 | / | 17.1* | 32.5* | 56.4* | -1.0 | 6.7 | 0.1 | -0.7 | -11.0 | -12.7%
COc1cc(Br)cc(C=Nc2ncn[nH]2)c1O | 5.6 | / | / | / | / | / | / | / | / | /
O=C(Cc1ccccc1Cl)NC1(O)C(=O)c2ccccc2C1=O | / | -0.9 | 47.4* | 93.7* | 14.7 | 54.1* | / | / | / | 4.3%
Cc1cc2c(N)cccc2nn1 | / | 73.5* | 77.0* | 98.8* | / | 56.7* | 8.0 | -28.1 | 78.0* | -6.5%
O=C(O)c1ccc(-n2nnc3ccccc32)c([N+](=O)[O-])c1 | 5.4 | 1.8 | 1.2 | -8.9 | -2.8 | / | / | / | / | /
COc1ccc(-c2ccc(C(c3c(C)[nH][nH]c3=O)c3c(C)[nH][nH]c3=O)o2)c([N+](=O)[O-])c1 | 8.0 | 5.0 | 67.1* | 123.8* | 15.7 | 6.4 | / | / | / | -2.6%
CN(C)c1ccc2cc(S(=O)(=O)O)cc(O)c2c1 | -256.6 | 84.3* | 54.6* | 62.9* | 78.1* | 13.3 | 52.2* | -185.9 | 31.0* | 0.971µM*
Cc1cccc(/C=N/NC(=O)C(C)Nc2cccc3ccccc23)n1 (configuration not stated) | / | 31.8* | 67.2* | 103.5* | / | 23.9 | 2.4 | -12.1 | -7.2 | -8.8%
COc1cc(C(=O)c2nccc3cc(OC)c(OC)cc23)c([N+](=O)[O-])cc1OC | 12.7 | 32.8* | 48.7* | 53.8* | 20.2 | 34.9* | -0.4 | 1.4 | 44.8* | -9.3%
Cc1cc2nn(-c3ccc(Cl)cc3)nc2cc1N | / | 4.0 | -19.0 | -1.4 | -0.9 | / | / | / | / | /
COC1=CC(=O)c2c(ccc3ncnc(N)c23)C1=O | / | 52.5* | 84.9* | 121.6* | 99.8* | 81.6* | 7.2 | -25.9 | 73.1* | 3.3%
Cc1nnc(N/N=C/c2ccccc2O)n1N | / | 58.9* | 58.7* | 101.1* | 50.1* | 26.3* | -0.8 | 4.0 | -10.0 | -4.9%
CCOCCCNC(=O)Cn1cc2c(n1)-c1c(oc(C(=O)N3CCCC3)c1C)CC2 | / | 1.8 | 37.7* | 97.1* | 8.4 | -6.7 | / | / | / | -7.7%
SMILES | UCH37 inh | LEDGF integ inh | TDP2 inh | NSD2 inh | CASP6 VEID inh | TDP2 inh conf | IN multimer act | TRFRET interf | LEDGF integ conf | Alpha artifact
CC1(N2CCOCC2)C(=O)c2ccccc2C1=O | 1.5 | -0.4 | 3.6 | -3.4 | -1.0 | / | / | / | / | /
O=C(NN=Cc1ccccn1)c1cc([N+](=O)[O-])cc([N+](=O)[O-])c1 | 4.8 | / | / | / | / | / | / | / | / | /
C=CCOC(=O)C1=C[C@@H](c2ccc(Br)cc2)C[C@@H](OCCCCO)O1 | 3.7 | 1.7 | 3.6 | / | 8.0 | / | / | / | / | /
COc1ccc(/C=C(\C#N)C(=O)NCCc2ccccc2)cc1OCc1ccccc1 | -9.4 | 0.7 | 2.5 | -2.2 | 5.4 | / | / | / | / | /
O=C(NN=Cc1ccc([N+](=O)[O-])cc1)C(=O)N1CCCC1 | 11.8 | / | / | / | / | / | / | / | / | /
CN1CCN(C(=O)Nc2ccccc2)CC1 | -2.0 | -1.5 | 0.7 | -1.0 | -0.1 | / | / | / | / | /
Cc1nnc(N/N=C/c2ccc(-c3ccccc3F)o2)n1N | / | 43.6* | 58.6* | 85.2* | 5.5 | 3.1 | 5.7 | -20.1 | 6.4 | -1.2%
CCCCn1c(NC(=O)c2ccccc2Cl)c(C#N)c2nc3ccccc3nc21 | -92.3 | 5.8 | 38.2* | 113.8* | / | 71.9* | / | / | / | 4.1%
COc1cc(CCNC2=CC(=O)c3ncccc3C2=O)ccc1O | / | 28.8* | 28.9* | 127.8* | 91.5* | 34.9* | 4.6 | -16.3 | 60.0* | -3.4%
CCc1ccc(S(=O)(=O)Nc2cc(SCC(=O)O)c(O)c3ccccc23)cc1 | 6.4 | 5.6 | 51.1* | 112.5* | 67.1* | 34.8* | / | / | / | -9.7%
O=C(NN=Cc1ccc(-c2ccccc2C(=O)O)o1)c1cccs1 | 2.0 | / | / | / | / | / | / | / | / | /
C[n+]1cccc2c(Br)ccc([O-])c21 | 5.0 | 44.5* | 70.7* | 104.3* | 53.3* | 37.4* | 3.7 | -12.9 | 60.7* | -1.5%
COc1cc(NS(=O)(=O)c2ccc(NC(=S)NC(=O)/C=C/c3ccco3)cc2)ncn1 | 8.2 | 23.2* | 36.4* | 149.5* | 20.0 | 40.7* | 7.6 | -27.2 | 36.8* | -3.7%
